Reference: ChEMBL document CHEMBL4689842, “EUbOPEN Chemogenomics Library wave 1” (2021)

System: U2OS
Experiment: Multiplex assay against U2OS
Assay type: toxicity, cell-based
Settings: human
In short: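 Per cents of healthy-nucleus cells form the tubulin, mitochondrial-mass and membrane-permeability phenotype values. Live cells were stained at seeding with Hoechst33342, BioTracker Green Microtubule Cytoskeleton Dye, MitoTracker Red and Annexin V Alexa Fluor 680. After compound addition they were imaged on a CQ1 microscope at 37°C and 5% CO2, and CellPathfinder machine-learning gating split them into Hoechst high-intensity objects or normal cells, normal cells into healthy, pyknosed or fragmented nuclei, and pyknosed cells into mitotic or apoptotic.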

[1] = 12 h, 1 µM, compound concentration 1 uM, replicate 1
[2] = 12 h, 1 µM, compound concentration 1 uM, replicate 2
[3] = 12 h, 10 µM, compound concentration 10 uM, replicate 1
[4] = 12 h, 10 µM, compound concentration 10 uM, replicate 2
[5] = 24 h, 1 µM, compound concentration 1 uM, replicate 1
[6] = 24 h, 1 µM, compound concentration 1 uM, replicate 2
[7] = 24 h, 10 µM, compound concentration 10 uM, replicate 1
[8] = 24 h, 10 µM, compound concentration 10 uM, replicate 2
[9] = 48 h, 1 µM, compound concentration 1 uM, replicate 1
[10] = 48 h, 1 µM, compound concentration 1 uM, replicate 2
[11] = 48 h, 10 µM, compound concentration 10 uM, replicate 1
[12] = 48 h, 10 µM, compound concentration 10 uM, replicate 2

CC1=C(C(=O)Nc2cc3cn[nH]c3cc2F)C(c2ccc(C(F)(F)F)cc2)CC(=O)N1 (stereo not drawn)
Population Apoptotic (%) [1]: 46% | Population Fragmented Nuclei (%) [1]: 9% | Population Healthy Nuclei (%) [1]: 78% | Population Hoechst High Intensity Objects (%) [1]: 4% | Population Membrane Permeable-Phenotype (%) [1]: 6% | Population Mitochondria Different-Phenotype (%) [1]: 5% | Population Mitotic Cells (%) [1]: 53% | Population Normal (%) [1]: 95% | Population Pyknosed Nuclei (%) [1]: 12% | Population Tubulin-Different-Phenotype (%) [1]: 10% | Total Cell Count [1]: 190 | Population Apoptotic (%) [2]: 50% | Population Fragmented Nuclei (%) [2]: 2% | Population Healthy Nuclei (%) [2]: 93% | Population Hoechst High Intensity Objects (%) [2]: 10% | Population Membrane Permeable-Phenotype (%) [2]: 4% | Population Mitochondria Different-Phenotype (%) [2]: 9% | Population Mitotic Cells (%) [2]: 50% | Population Normal (%) [2]: 89% | Population Pyknosed Nuclei (%) [2]: 4% | Population Tubulin-Different-Phenotype (%) [2]: 14% | Total Cell Count [2]: 76 | Population Apoptotic (%) [3]: 40% | Population Fragmented Nuclei (%) [3]: 7% | Population Healthy Nuclei (%) [3]: 77% | Population Hoechst High Intensity Objects (%) [3]: 8% | Population Membrane Permeable-Phenotype (%) [3]: 3% | Population Mitochondria Different-Phenotype (%) [3]: 9% | Population Mitotic Cells (%) [3]: 60% | Population Normal (%) [3]: 91% | Population Pyknosed Nuclei (%) [3]: 14% | Population Tubulin-Different-Phenotype (%) [3]: 4% | Total Cell Count [3]: 223 | Population Apoptotic (%) [4]: 50% | Population Fragmented Nuclei (%) [4]: 21% | Population Healthy Nuclei (%) [4]: 70% | Population Hoechst High Intensity Objects (%) [4]: 9% | Population Membrane Permeable-Phenotype (%) [4]: 5% | Population Mitochondria Different-Phenotype (%) [4]: 12% | Population Mitotic Cells (%) [4]: 50% | Population Normal (%) [4]: 90% | Population Pyknosed Nuclei (%) [4]: 7% | Population Tubulin-Different-Phenotype (%) [4]: 25% | Total Cell Count [4]: 97 | Population Apoptotic (%) [5]: 56% | Population Fragmented Nuclei (%) [5]: 8% | Population Healthy Nuclei (%) [5]: 82% | Population Hoechst High Intensity Objects (%) [5]: 2% | Population Membrane Permeable-Phenotype (%) [5]: 6% | Population Mitochondria Different-Phenotype (%) [5]: 9% | Population Mitotic Cells (%) [5]: 43% | Population Normal (%) [5]: 97% | Population Pyknosed Nuclei (%) [5]: 8% | Population Tubulin-Different-Phenotype (%) [5]: 9% | Total Cell Count [5]: 176 | Population Apoptotic (%) [6]: 42% | Population Fragmented Nuclei (%) [6]: 7% | Population Healthy Nuclei (%) [6]: 86% | Population Hoechst High Intensity Objects (%) [6]: 4% | Population Membrane Permeable-Phenotype (%) [6]: 10% | Population Mitochondria Different-Phenotype (%) [6]: 13% | Population Mitotic Cells (%) [6]: 57% | Population Normal (%) [6]: 95% | Population Pyknosed Nuclei (%) [6]: 6% | Population Tubulin-Different-Phenotype (%) [6]: 16% | Total Cell Count [6]: 93 | Population Apoptotic (%) [7]: 66% | Population Fragmented Nuclei (%) [7]: 6% | Population Healthy Nuclei (%) [7]: 86% | Population Membrane Permeable-Phenotype (%) [7]: 1% | Population Mitochondria Different-Phenotype (%) [7]: 6% | Population Mitotic Cells (%) [7]: 33% | Population Pyknosed Nuclei (%) [7]: 7% | Population Tubulin-Different-Phenotype (%) [7]: 4% | Total Cell Count [7]: 277 | Population Apoptotic (%) [8]: 75% | Population Fragmented Nuclei (%) [8]: 23% | Population Healthy Nuclei (%) [8]: 68% | Population Hoechst High Intensity Objects (%) [8]: 6% | Population Membrane Permeable-Phenotype (%) [8]: 4% | Population Mitochondria Different-Phenotype (%) [8]: 14% | Population Mitotic Cells (%) [8]: 25% | Population Normal (%) [8]: 93% | Population Pyknosed Nuclei (%) [8]: 8% | Population Tubulin-Different-Phenotype (%) [8]: 29% | Total Cell Count [8]: 119 | Population Apoptotic (%) [9]: 34% | Population Fragmented Nuclei (%) [9]: 7% | Population Healthy Nuclei (%) [9]: 85% | Population Hoechst High Intensity Objects (%) [9]: 2% | Population Membrane Permeable-Phenotype (%) [9]: 3% | Population Mitochondria Different-Phenotype (%) [9]: 12% | Population Mitotic Cells (%) [9]: 65% | Population Normal (%) [9]: 97% | Population Pyknosed Nuclei (%) [9]: 7% | Population Tubulin-Different-Phenotype (%) [9]: 11% | Total Cell Count [9]: 181 | Population Apoptotic (%) [10]: 75% | Population Fragmented Nuclei (%) [10]: 6% | Population Healthy Nuclei (%) [10]: 90% | Population Hoechst High Intensity Objects (%) [10]: 4% | Population Membrane Permeable-Phenotype (%) [10]: 6% | Population Mitochondria Different-Phenotype (%) [10]: 18% | Population Mitotic Cells (%) [10]: 25% | Population Normal (%) [10]: 95% | Population Pyknosed Nuclei (%) [10]: 2% | Population Tubulin-Different-Phenotype (%) [10]: 12% | Total Cell Count [10]: 77 | Population Fragmented Nuclei (%) [11]: 7% | Population Healthy Nuclei (%) [11]: 77% | Population Hoechst High Intensity Objects (%) [11]: 2% | Population Membrane Permeable-Phenotype (%) [11]: 3% | Population Mitochondria Different-Phenotype (%) [11]: 12% | Population Normal (%) [11]: 97% | Population Pyknosed Nuclei (%) [11]: 15% | Population Tubulin-Different-Phenotype (%) [11]: 3% | Total Cell Count [11]: 438 | Population Apoptotic (%) [12]: 50% | Population Fragmented Nuclei (%) [12]: 15% | Population Healthy Nuclei (%) [12]: 76% | Population Hoechst High Intensity Objects (%) [12]: 3% | Population Membrane Permeable-Phenotype (%) [12]: 8% | Population Mitochondria Different-Phenotype (%) [12]: 28% | Population Mitotic Cells (%) [12]: 50% | Population Normal (%) [12]: 96% | Population Pyknosed Nuclei (%) [12]: 8% | Population Tubulin-Different-Phenotype (%) [12]: 32% | Total Cell Count [12]: 170
